The record followed here is ChEMBL document CHEMBL5325428 (Eur J Med Chem, 2023).

Each structure is given as a SMILES string. Where only a bound is given, the exact number is not on record here.

For one data set, the system named is SARS-CoV-2. The data set can be described thus: Antiviral activity against SARS-CoV-2 Wuhan-HU-1 infected in HEK293T cells assessed as inhibition of viral replication incubated for 30 hrs by luciferase reporter gene assay. It counts as functional, organism-based. Particulars: Severe acute respiratory syndrome coronavirus 2, Wuhan-HU-1, HEK-293T. The method in brief:
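This is a non-infectious Wuhan-Hu-1 replicon system, not infectious virus. Replicon RNA was electroporated into 293T cells, which were then incubated for 30 h with compound at 2, 0.5, 0.1 and 0.02 µM or with 0.1% DMSO. Read-out was luciferase activity. Values are mean ± SD.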

The nature of data set [1]: Inhibition of MERS-CoV 3CLpro using FAM-SAVLQ as substrate preincubated with enzyme for 1 hr followed by susbtrate addition and measured after 1 hr by FRET assay. Details: species or system Middle East respiratory syndrome-related coronavirus.
Data set [2] is described as follows: Cytotoxicity against human HEK293T cells assessed as reduction in cell viability incubated for 72 hrs by CytoTox 96 nonradioactive assay. It counts as toxicity, cell-based, HEK-293T.
For data set [3], the target named is Replicase polyprotein 1ab (Severe acute respiratory syndrome coronavirus 2, UniProt P0DTD1). The data set can be described thus: Inhibition of N-terminal His6-tagged full length SARS-CoV-2 3CLpro using FAM-SAVLQ as substrate preincubated with enzyme for 1 hr followed by susbtrate addition and measured after 1 hr by FRET assay.
The nature of data set [4]: Safety index, ratio of CC50 for cytotoxicity against human HEK293T cells to EC50 for antiviral activity against SARS-CoV-2 Wuhan-HU-1 infected in HEK293T cells. The class given is toxicity, cell-based. The settings on record: read-out: Ratio CC50/EC50. In short, it runs like this:
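In vitro safety index was calculated as the 293T CC50 divided by the SARS-CoV-2 replicon EC50.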

The term EC50 denotes the concentration giving half of the maximal effect. Regarding `CC(C)C[C@H](NC(=O)OCc1ccccc1)C(=O)N[C@@H](C[C@@H]1CCNC1=O)C(O)S(=O)(=O)O` (stereo not given in full), the EC50 in the data set on SARS-CoV-2 was 27 nM.
Broadly, the IC50 is the concentration at which inhibition is half-maximal. Read a high IC50 as weaker potency in that assay. The term CC50 denotes the concentration giving 50% cytotoxicity. Turning to `CC(C)C[C@H](NC(=O)OCc1ccccc1)C(=O)N[C@H](C=O)C[C@@H]1CCNC1=O`, the EC50 in the data set on SARS-CoV-2 is 31 nM. Also, in data set [1], it took 280 nM to reach half-maximal inhibition (IC50). The CC50 at 72 h in data set [2] is […].
As for `CC(C)C[C@H](NC(=O)OCC(C)(C)Sc1ccc(F)cc1)C(=O)N[C@H](C=O)C[C@@H]1CCNC1=O`, the IC50 in data set [3] is 170 nM; in data set [1], 190 nM. Also, in data set [2], the CC50 at 72 h was over 50000 nM.
With `CC(C)C[C@H](NC(=O)OCC(C)(C)Oc1ccc(F)cc1)C(=O)N[C@@H](C[C@@H]1CCNC1=O)C(O)S(=O)(=O)O` (stereo not given in full), the results for the IC50 in data set [3] and in data set [1] were 230 nM and 40 nM, respectively. Besides, the CC50 at 72 h in data set [2] is over 50000 nM.
Taken in the same sequence, the figures for `CC(C)C[C@H](NC(=O)OCC(C)(C)Sc1nc2ccccc2[nH]1)C(=O)N[C@H](C=O)C[C@@H]1CCNC1=O` were 300 nM, 120 nM and over 50000 nM.
With `[2H]C([2H])(OC(=O)N[C@@H](CC(C)C)C(=O)N[C@@H](C[C@@H]1CCNC1=O)C(O)S(=O)(=O)[O-])C(C)(C)Oc1ccc(Cl)cc1.[Na+]` (stereo not given in full), the concentration giving a half-maximal response (EC50) with SARS-CoV-2 was 12 nM. The IC50 was found to be 170 nM in data set [3] and 20 nM in data set [1]. For the same molecule, the CC50 at 72 h in data set [2] was over 50000 nM. Moreover, the selectivity ratio in data set [4] is 3330.
On the same counts, the results for `CC(C)C[C@H](NC(=O)OCC(C)(C)Sc1cccc(Cl)c1)C(=O)N[C@@H](C[C@@H]1CCNC1=O)C(O)S(=O)(=O)O` (stereo not given in full) are 11 nM, 170 nM, 100 nM, over 50000 nM and 3330.
For the molecule `CC(C)C[C@H](NC(=O)OCC(C)(C)Sc1ccccc1)C(=O)N[C@@H](C[C@@H]1CCNC1=O)C(O)(C(=O)NC1CC1)S(=O)(=O)O` (stereo not given in full), the EC50 in the data set with SARS-CoV-2 turned out to be 70 nM. Moreover, the IC50 was determined as 450 nM in data set [3] and 180 nM in data set [1]. Further, the CC50 at 72 h in data set [2] is over 50000 nM.
On to `CC(C)C[C@H](NC(=O)OCC(C)(C)Sc1cccc(F)c1)C(=O)N[C@H](C=O)C[C@@H]1CCNC1=O`, for which the EC50 in the data set on SARS-CoV-2 is 9 nM. The IC50 in data set [3] came out at 140 nM; in data set [1] it was 100 nM. The CC50 at 72 h in data set [2] is over 50000 nM. Further, in data set [4], the selectivity ratio is 3330.
Take `CC(C)C[C@H](NC(=O)OCC(C)(C)Oc1ccc(Cl)cc1)C(=O)N[C@H](C=O)C[C@@H]1CCNC1=O`: the results for the IC50 in data set [3] and in data set [1] were 460 nM and 20 nM, respectively. Besides, the CC50 at 72 h in data set [2] is over 50000 nM.
Taken in the same sequence, the figures for `CC(C)C[C@H](NC(=O)OCC(C)(C)Oc1ccccc1)C(=O)N[C@@H](C[C@@H]1CCNC1=O)C(O)S(=O)(=O)O` (stereo not given in full) were 240 nM, 20 nM and over 50000 nM.
In the case of `CC(C)C[C@H](NC(=O)OCC(C)(C)Sc1ccccc1)C(=O)N[C@@H](C[C@@H]1CCNC1=O)C(O)S(=O)(=O)O` (stereo not given in full), in the data set on SARS-CoV-2, the EC50 was found to be 10 nM. The molecule further showed an IC50 in data set [3] of 90 nM. The CC50 at 72 h in data set [2] was over 50000 nM. Also, the selectivity ratio in data set [4] is 3330.
As to `CC(C)C[C@H](NC(=O)OCC(C)(C)Oc1cccc(F)c1)C(=O)N[C@H](C=O)C[C@@H]1CCNC1=O`, the IC50 in data set [3] turned out to be 200 nM; in data set [1], 50 nM. Moreover, the CC50 at 72 h in data set [2] is over 50000 nM.
Take `CC(C)C[C@H](NC(=O)OCC(C)(C)Oc1cccc(F)c1)C(=O)N[C@@H](C[C@@H]1CCNC1=O)C(O)S(=O)(=O)O` (stereo not given in full): the IC50 in data set [3] is 120 nM; in data set [1], 40 nM. Also, in data set [2], the CC50 at 72 h was over 50000 nM.
On the same counts, the results for `[2H]C([2H])(OC(=O)N[C@@H](CC(C)C)C(=O)N[C@@H](C[C@@H]1CCNC1=O)C(O)S(=O)(=O)[O-])C(C)(C)Oc1cccc(Cl)c1.[Na+]` (stereo not given in full) are 280 nM, 70 nM and over 50000 nM.
`CC(C)C[C@H](NC(=O)OCC(C)(C)Oc1cccc(Cl)c1)C(=O)N[C@@H](C[C@@H]1CCNC1=O)C(O)S(=O)(=O)O` (stereo not given in full): the EC50 in the data set with SARS-CoV-2 turned out to be 14 nM. Moreover, the figures for the IC50 in data set [3] and in data set [1] were 210 nM and 20 nM, respectively. Also, the CC50 at 72 h in data set [2] is over 50000 nM. Moreover, the selectivity ratio in data set [4] amounted to 3330.
With `CC(C)C[C@H](NC(=O)OCCSc1ccccc1)C(=O)N[C@H](C=O)C[C@@H]1CCNC1=O`, the values for the IC50 in data set [3] and in data set [1] were 320 nM and 140 nM, respectively. Also, in data set [2], the CC50 at 72 h is over 50000 nM.
`CC(C)C[C@H](NC(=O)OCC(C)(C)Sc1nc2ccccc2[nH]1)C(=O)N[C@@H](C[C@@H]1CCNC1=O)C(O)S(=O)(=O)O` (stereo not given in full) returned an IC50 in data set [1] of 210 nM. In addition, the CC50 at 72 h in data set [2] was over 50000 nM.
With `CC(C)C[C@H](NC(=O)OCC(C)(C)Sc1cccc(F)c1)C(=O)N[C@@H](C[C@@H]1CCNC1=O)C(O)S(=O)(=O)O` (stereo not given in full), the concentration giving a half-maximal response (EC50) with SARS-CoV-2 amounted to 10 nM. The molecule also displayed an IC50 in data set [3] of 130 nM. Also, in data set [2], the CC50 at 72 h is over 50000 nM. Moreover, the selectivity ratio in data set [4] turned out to be 3330.
Consider `CC(C)C[C@H](NC(=O)OCC(C)(C)S(=O)(=O)c1ccccc1)C(=O)N[C@H](C=O)C[C@@H]1CCNC1=O`, for which the results for the IC50 in data set [3] and in data set [1] were 190 nM and 260 nM, respectively. Also, in data set [2], the CC50 at 72 h was over 50000 nM.
With `CC(C)C[C@H](NC(=O)OCC(C)(C)Oc1ccccc1)C(=O)N[C@H](C=O)C[C@@H]1CCNC1=O`, the IC50 in data set [3] amounted to 310 nM; in data set [1] it was 40 nM. Also, in data set [2], the CC50 at 72 h was over 50000 nM.
Take `CC(C)C[C@H](NC(=O)OCC(C)(C)Oc1ccc(Cl)cc1)C(=O)N[C@@H](C[C@@H]1CCNC1=O)C(O)S(=O)(=O)O` (stereo not given in full): the values for the IC50 in data set [3] and in data set [1] were 340 nM and 110 nM, respectively. Further, the CC50 at 72 h in data set [2] was over 50000 nM.
With `CC(C)C[C@H](NC(=O)OCCSc1ccccc1)C(=O)N[C@@H](C[C@@H]1CCNC1=O)C(O)S(=O)(=O)O` (stereo not given in full), the IC50 in data set [3] stood at 310 nM; in data set [1], 140 nM. Besides, the CC50 at 72 h in data set [2] is over 50000 nM.
On the same counts, the results for `CC(C)C[C@H](NC(=O)OCC(C)(C)Sc1ccc(F)cc1)C(=O)N[C@@H](C[C@@H]1CCNC1=O)C(O)S(=O)(=O)O` (stereo not given in full) are 270 nM, 150 nM and over 50000 nM.
Consider `[2H]C([2H])(OC(=O)N[C@@H](CC(C)C)C(=O)N[C@H](C=O)C[C@@H]1CCNC1=O)C(C)(C)Oc1cccc(Cl)c1`, for which the IC50 came to 300 nM in data set [3] and 40 nM in data set [1]. In addition, the CC50 at 72 h in data set [2] was over 50000 nM.
Regarding `CC(C)C[C@H](NC(=O)OCC(C)(C)S(=O)(=O)c1ccccc1)C(=O)N[C@@H](C[C@@H]1CCNC1=O)C(O)S(=O)(=O)O` (stereo not given in full), the IC50 was determined as 200 nM in data set [3] and 280 nM in data set [1]. For the same molecule, the CC50 at 72 h in data set [2] is over 50000 nM.
Consider `[2H]C([2H])(OC(=O)N[C@@H](CC(C)C)C(=O)N[C@@H](C[C@@H]1CCNC1=O)C(O)S(=O)(=O)[O-])C(C)(C)Sc1ccccc1.[Na+]` (stereo not given in full), for which, in the data set on SARS-CoV-2, the EC50 was 12 nM. The IC50 came to 310 nM in data set [3] and 40 nM in data set [1]. The CC50 at 72 h in data set [2] is over 50000 nM. Moreover, in data set [4], the selectivity ratio was found to be 3330.
In the case of `CC(C)C[C@H](NC(=O)OCC(C)(C)[S+]([O-])c1ccccc1)C(=O)N[C@H](C=O)C[C@@H]1CCNC1=O` (mixture of isomers), the IC50 worked out at 330 nM in data set [3] and 190 nM in data set [1]. The CC50 at 72 h in data set [2] is over 50000 nM.
Regarding `CC(C)C[C@H](NC(=O)OCC(C)(O)c1cccc(Cl)c1)C(=O)N[C@@H](C[C@@H]1CCNC1=O)C(O)S(=O)(=O)O` (mixture of isomers), in the data set on SARS-CoV-2, the EC50 amounted to 25 nM. The IC50 in data set [3] worked out at 320 nM; in data set [1], 100 nM. For the same molecule, the CC50 at 72 h in data set [2] was over 50000 nM.
`CC(C)C[C@H](NC(=O)OCC(C)(C)[S+]([O-])c1ccccc1)C(=O)N[C@@H](C[C@@H]1CCNC1=O)C(O)S(=O)(=O)O` (mixture of isomers): the IC50 in data set [3] amounted to 350 nM; in data set [1] it was 250 nM. The CC50 at 72 h in data set [2] is over 50000 nM.
For the molecule `CC(C)C[C@H](NC(=O)OCC(C)(O)c1cccc(Cl)c1)C(=O)N[C@H](C=O)C[C@@H]1CCNC1=O` (mixture of isomers), the EC50 with SARS-CoV-2 came to 25 nM. Besides, the results for the IC50 in data set [3] and in data set [1] were 290 nM and 120 nM, respectively. In addition, the CC50 at 72 h in data set [2] was over 50000 nM.
